In brackets after ≈: the same amount, converted by molar mass.

Data on two compounds can be found in ChEMBL document CHEMBL4257537, “Design, synthesis, and biological evaluation of m-amidophenol derivatives as a new class of antitubercular agents” (Medchemcomm, 2018).

Holding throughout (assay type): functional
In test [1] the test system is Mycobacterium tuberculosis. Briefly: Antimycobacterial activity against rifampicin-resistant Mycobacterium tuberculosis isolate P91 after 7 days by microplate alamar blue assay. The settings on record: isolate P91, 168 h. The essentials:
(§1)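 Each well held a 1/100 culture dilution plus 10-point two-fold DMSO dilutions (top 100 µg/mL, final DMSO 2%). INH and RIF were the positive controls. After 7 days at 37 °C, Tween 80 and alamarBlue were added for 16–24 h. MIC was the lowest concentration preventing the blue-to-pink change.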
On the technique in general: Alamar Blue is a resazurin reagent that responds to reducing activity.

In test [2] the test system is Mycobacterium tuberculosis. Kind of test: Antimycobacterial activity against rifampicin/isoniazid/pyrazinamide-resistant Mycobacterium tuberculosis isolate P71 after 7 days by microplate alamar blue assay. The settings on record: isolate P71, 168 h. An outline of the steps: as §1
For test [3], the system named is Mycobacterium tuberculosis. Kind of test: Antimycobacterial activity against rifampicin-resistant Mycobacterium tuberculosis isolate P90 after 7 days by microplate alamar blue assay. The settings on record: isolate P90, 168 h. An outline of the steps: as §1
For test [4], the system named is Mycobacterium tuberculosis. Kind of test: Antimycobacterial activity against rifampicin-resistant Mycobacterium tuberculosis isolate R7 after 7 days by microplate alamar blue assay. The settings on record: isolate R7, 168 h. An outline of the steps:
as §1

Test [5] concerns Mycobacterium tuberculosis. Kind of test: Antimycobacterial activity against rifampicin-resistant Mycobacterium tuberculosis isolate P103 after 7 days by microplate alamar blue assay. The settings on record: isolate P103, 168 h. An outline of the steps:
as §1

The subject of test [6] is Mycobacterium tuberculosis. Kind of test: Antimycobacterial activity against rifampicin-resistant Mycobacterium tuberculosis isolate P98 after 7 days by microplate alamar blue assay. The settings on record: isolate P98, 168 h. The essentials: as §1

The term MIC denotes the lowest concentration found to suppress growth. Take `O=C(Nc1cc(O)cc(Cc2ccccc2)c1)C1CCCCC1`: the MIC in test [1] is 0.39 µg/mL (≈ 1.26 µM); in test [2] it was greater than 100 µg/mL; in test [3] it was greater than 100 µg/mL; in test [4], 3.12 µg/mL (≈ 10.1 µM); in test [5], 0.39 µg/mL (≈ 1.26 µM); in test [6], greater than 100 µg/mL.

Turning to `O=C(Nc1cc(O)cc(Cc2ccccc2)c1)c1ccccc1`, the MIC in test [1] was 0.39 µg/mL (≈ 1.29 µM); in test [2], greater than 100 µg/mL; in test [3], greater than 100 µg/mL; in test [4], 0.78 µg/mL (≈ 2.57 µM); in test [5], 0.39 µg/mL (≈ 1.29 µM); in test [6] it was greater than 100 µg/mL.
